Test results reported in PubChem BioAssay AID804 (SRMLSC, 2007).
Screen size: about 140,000 compounds; about 710 (0.51%) were called active.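 The calls were made as follows: active = inhibition above a set limit, 3 SD over the mean compound inhibition (cut at about 44% in these data); inactive = the rest.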 What follows is part of a selection rich in actives, with near analogues and random picks from the rest.

experiment: BB579 yeast growth reduction, restrictive medium – S. cerevisiae, yeast lifespan-shortening project, primary screen (AID 804); conditions: OD615, 48 h, at 10 µM, hits give high values
In short: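 System: Saccharomyces cerevisiae DeaD strain BB579, replicative lifespan model yeast | Buffer or medium: Restrictive glucose-based CSMM-D medium | Times: 4 h preincubation and 48 h exposure at 30 °C | Detection: OD615 turbidity measurement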

SMILES	inhibition
Cc1cccc(OCC(=O)NC(=S)Nc2ccccc2N2CCOCC2)c1	-49.4% (inactive)
CC(Sc1cccc[n+]1[O-])C(=O)Nc1cccc(S(=O)(=O)N2CCOCC2)c1 (stereo not drawn)	95.2% (active)
N=c1oc2ccccc2cc1C(=O)N/N=C/c1ccccc1	-35.6% (inactive)
Cc1ccc(C(=O)OCc2nc(N)nc(Nc3ccccc3C)n2)cc1	-34.8% (inactive)
CC(C)c1nc2ccc(C(=O)O)cc2[nH]1	-7.86% (inactive)
N/C(=N\OC(=O)CC1CCCCC1)c1ccccc1	-2.81% (inactive)
COc1ccc(C)cc1NC(=O)C(Sc1ccccc1)c1ccccc1 (stereo not drawn)	-2.09% (inactive)
COc1ccc(Br)cc1/C=N/n1c(C)nnc1C	-33.3% (inactive)
COc1ccc(C2Nc3ccccc3C(=O)N2c2ccc(F)cc2)cc1Cn1nnc2ccccc21 (stereo not drawn)	-29.1% (inactive)
Cc1nc(N2CCCC2C(=O)O)c2oc3ccccc3c2n1 (stereo not drawn)	-21.7% (inactive)
COc1ccc2nc(/N=C(\N)NC(=O)Nc3ccccc3)nc(C)c2c1	68.3% (active)
CCOC(=O)c1sc2nc(C)nc(SCC(N)=O)c2c1C	-20.9% (inactive)
COCC(C)n1c(C)cc(C(=O)CSc2cc(C)c3ccccc3n2)c1C (stereo not drawn)	-56.2% (inactive)
Cc1cccc(OP(=O)(Nc2c(C)n(C)n(-c3ccccc3)c2=O)Oc2cccc(C)c2)c1	-0.66% (inactive)
O=S(=O)(c1ccc(F)cc1)N1CCN(C(=S)NCc2ccco2)CC1	-18% (inactive)
O=C(Nc1nc(-c2ccc(-c3ccccc3)cc2)cs1)c1cnccn1	-18.9% (inactive)
Cc1cc2cc(CNC(=O)c3cccs3)ccc2[nH]1	-4.49% (inactive)
COc1cccc(N(C(=O)C2COc3ccccc3O2)C(C(=O)NC2CCCCC2)c2ccc(O)cc2)c1 (stereo not drawn)	-6.16% (inactive)
Cc1nn(C)c(C(=O)NNC(=S)NC2CCCCC2)c1Cl	-11.7% (inactive)
Cc1nc(Cl)c2oc3ccccc3c2n1	59.5% (active)
COc1cccc(NC(=S)NC(=O)c2c(Cl)c(C)nn2C)c1	-62.5% (inactive)
COc1ccc(S(=O)(=O)N2CN(CCc3ccc(OC)c(OC)c3)c3nc4ccccc4nc32)cc1	-25.7% (inactive)
COc1ccc(-n2nnnc2-c2nc3ccccc3s2)cc1	-33.6% (inactive)
C#CCCCc1nc2ccccc2c(=O)n1N	-33.7% (inactive)

SMILES	inhibition
CN1c2ccccc2-c2nc3ccccc3n2C1c1ccco1 (stereo not drawn)	-46.1% (inactive)
COC(=O)C1=C(C)N(C)C(=S)NC1c1ccccc1 (stereo not drawn)	8.95% (inactive)
O=C(Nc1ccc2ccccc2c1)/C(=C\c1ccc2c(c1)OCO2)NC(=O)c1ccco1	6.72% (inactive)
Cc1occc1C(=O)Nc1nnc(C2CCCCC2)s1	-32.1% (inactive)
CN1CCC(=NNC(=O)c2ccc(N(Cc3ccc(Cl)cc3)S(C)(=O)=O)cc2)CC1	-8.48% (inactive)
Cc1ccc(SCCC(=O)NC(C(C)C)C(C)C)cc1	-7.21% (inactive)
CC(Oc1ccc2ccccc2c1)C(=O)NNC(=S)NC(=O)c1ccco1 (stereo not drawn)	98.2% (active)
Oc1ccc(Br)cc1C=Nc1ccc2[nH]ncc2c1	-67.6% (inactive)
CCc1ccc(NC(=O)CC2C(=O)NCCN2C(=S)Nc2ccccc2)cc1 (stereo not drawn)	-24.6% (inactive)
Cc1cc(/C=C2/NC(=O)NC2=O)c(C)n1-c1cccnc1	-7.15% (inactive)
CCOC(=O)C1=C(C)OC(N)=C(C#N)C1c1cncc(-c2ccc(F)cc2)c1 (stereo not drawn)	-36.2% (inactive)
O=C(NC1CCCC1)C(NS(=O)(=O)c1ccc(Br)s1)c1ccccc1 (stereo not drawn)	-26.3% (inactive)
Cc1ccc(NC(=O)c2sc3nc(N)c(C#N)cc3c2N)cc1	-23.2% (inactive)
O=C1c2ccccc2NC(c2ccc(-c3cccc(Cl)c3)o2)N1O (stereo not drawn)	64.1% (active)
CCn1c(C(C)NC(=O)c2ccc(C)cc2)n[nH]c1=S (stereo not drawn)	-50.9% (inactive)
O=C(CN1CCN(c2ccc(O)cc2)CC1)Nc1cc(S(=O)(=O)N2CCOCC2)ccc1Cl	-37.9% (inactive)
CC1CCN(c2ccc(C(=O)Nc3nnc(C4CC4)s3)cc2[N+](=O)[O-])CC1	-33% (inactive)
O=C(Cc1c[nH]c2ccccc12)N/N=C/c1cccc(F)c1	-39.1% (inactive)
O=C(c1cccc(C(=O)N2CCN(c3ccc(F)cc3)CC2)c1)N1CCN(c2ccc(F)cc2)CC1	-61.4% (inactive)
COc1ccc(C(=O)/C=C/c2ccc(OC3CSC3)cc2)cc1	-16.1% (inactive)
COC(=O)C(NC(=O)c1ccc(OC)cc1)(Nc1ncc(S(=O)(=O)c2ccc([N+](=O)[O-])cc2)s1)C(F)(F)F (stereo not drawn)	-39.1% (inactive)
COc1cc(/C=C(/NC(=O)c2ccc(Cl)cc2Cl)C(=O)O)cc(OC)c1OC	-17.4% (inactive)
Cc1csc(=Nc2ccccc2)n1CCO	-3.94% (inactive)
Cc1ccc(C(=O)NCC2CCCO2)o1 (stereo not drawn)	-26.6% (inactive)

SMILES	inhibition
CC(C)(C)c1ccc(/C=C/C(=O)Nc2ncccn2)cc1	-6.47% (inactive)
CC(=O)N1C(C)c2ccccc2C(C)(C)CC12CCCCC2 (stereo not drawn)	-16.3% (inactive)
CCOC(=O)c1ccccc1C(=O)N1CCOCCOCCOCC1	-13.3% (inactive)
CCCCn1c(=S)[nH]c2ccccc2c1=O	6.35% (inactive)
CCc1ccc2c(c1)C1(NN=C(c3ccccc3)S1)C(=O)N2 (stereo not drawn)	94.7% (active)
Cc1nc2sc(C(=O)c3ccccc3)c(N)c2c2c1CCCC2	8.75% (inactive)
CCSc1nc(C)nc2c1oc1ccccc12	-45.9% (inactive)
COC(=O)Cn1c2ccc(C)cc2c2nc(C)sc21	43.6% (active)
CCCCCCCC[n+]1cccc(C(=O)N2c3c(nc(N)[nH]c3=O)NC(C)C2C)c1 (stereo not drawn)	-5.07% (inactive)
NC(=O)C[C@@H]1NC(=O)CNC(=O)c2cc([N+](=O)[O-])cc(I)c2NCCC(C(N)=O)NC1=O (stereo partly drawn)	1.08% (inactive)
O=C(CC(=O)Nc1ccc(Cl)c(Cl)c1)N/N=C/c1ccc(O)cc1	-54.1% (inactive)
O=c1[nH]n(-c2cccc(Cl)c2)c2ncccc12	-63.7% (inactive)
Cc1scc(C(=O)NNC(=S)NCc2ccccc2)c1C	-2.5% (inactive)
COc1ccc(CCNC(=O)c2ccco2)cc1	-10.2% (inactive)
Cc1ccc(-n2c(SCC(=O)N3c4ccccc4Sc4ccccc43)nnc2-c2ccncc2)cc1	-47.4% (inactive)
Cc1cc(C)cc(OCC(=O)Nc2nc3ccc([N+](=O)[O-])cc3s2)c1	-41.2% (inactive)
N#C/C(=C/c1cccc([N+](=O)[O-])c1)c1nnc2n1CCCCC2	-18.8% (inactive)
O=[N+]([O-])c1cc(C(F)(F)F)ccc1NN=C1CCCC1	-8.75% (inactive)
COc1cccc(/C=N\NC(=O)C2=NNC(=O)C2C)c1O (stereo not drawn)	1.19% (inactive)
Fc1ccc2c(c1)C(c1cccnc1)=NNC(c1cccs1)=N2	-47.9% (inactive)
Cc1cc2oc(=O)cc(CN3CCN(S(=O)(=O)c4cccs4)CC3)c2cc1C(C)C	-20.6% (inactive)
CCCCC(O)(CCCC)C(=O)NN(C(=O)CCl)c1ccccc1	-4.22% (inactive)
Cc1ccc2nc(S(=O)(=O)O)[nH]c2c1	-11.6% (inactive)
CCOC(=O)CC(NC(=O)C1c2ccccc2Oc2ccccc21)c1ccc(C)cc1 (stereo not drawn)	-27.5% (inactive)

SMILES	inhibition
CC(C)(C)C1C/C(=C/c2ccco2)C(=O)/C(=C/c2ccco2)C1 (stereo not drawn)	-19.6% (inactive)
Cn1c(=O)c(C(=O)Nc2ncccn2)c(O)c2ccccc21	68.5% (active)
C=C1c2cc(CC)ccc2NC(=O)N1c1ccc(C)cc1	23.4% (inactive)
C/C(=N/NC(=O)C1COc2ccccc2O1)c1ccco1 (stereo not drawn)	-32.3% (inactive)
O=C(Cc1coc2ccc3ccccc3c12)NCc1cccs1	-8.63% (inactive)
CC(Sc1nnc2c(n1)C1CCC2(C)C1(C)C)C(=O)Nc1ccccc1 (stereo not drawn)	-23.4% (inactive)
O=C1NC(c2ccccc2)=NC1(Nc1ccccn1)C(F)(F)F (stereo not drawn)	-3.11% (inactive)
COC(=O)Cc1ccc(NC(=S)NCc2ccc(Cl)cc2)cc1	-19.1% (inactive)
Cc1ccc(-c2nn(-c3ccccc3)cc2C(=O)Nc2cccc(S(=O)(=O)N3CCOCC3)c2)cc1	-29% (inactive)
Cc1ccc(CNC(=O)Cn2c(=O)c3sccc3n(Cc3cccc([N+](=O)[O-])c3)c2=O)cc1	-44.2% (inactive)
O=C(Nc1ccc2ccccc2c1)/C(=C/c1cccc(Br)c1)NC(=O)c1ccco1	-32.8% (inactive)
O=C(CSc1ncn[nH]1)Nc1nsc(-c2ccccc2)n1	4.99% (inactive)
Cc1ccc2[nH]c(=O)c(CC=C(Cl)Cl)c(C)c2c1	-51.5% (inactive)
C/C(CC(=O)Nc1ccc(Cl)cc1)=N\NC(=O)C(=O)NCCO	-6.42% (inactive)
Cn1c(SCC(=O)Nc2cccc(O)c2)nnc1-c1ccc(S(=O)(=O)N2CCOCC2)cc1	2.85% (inactive)
O=C(Nc1ccccc1)OCc1cc(-c2ccc(Cl)cc2)on1	-39.2% (inactive)
N#C/C(=C(/O)COC(=O)COc1ccc(Cl)cc1)c1nc2ccccc2[nH]1	-22.6% (inactive)
CCOC(=O)c1cc2c(nc1NC(=S)Nc1ccccc1)CC(C)(CC)OC2 (stereo not drawn)	0.93% (inactive)
O=C1C=C(c2ccc(Cl)cc2)C(=O)N1Nc1ccccc1	98.1% (active)
CC(C)C(=O)Nc1ccc2c3c(cccc13)CC2	-41.5% (inactive)
COCCn1c(SCC(=O)Nc2ccc3c(c2)CCC3)nc2ccccc2c1=O	-36.9% (inactive)
